Data set [1] is described as follows: melting temperature; fluorescence melt of hairpins on a sequencing array, two-state fit, raised by 9.35 °C to match UV melts. The conditions noted are these: sodium 0.088 M. Summed up:
(§1)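 Bootstrapped two-state fits yielded melting temperature and folding enthalpy for library hairpins. Cy3 fluorescence, with annealed Cy3 and quencher oligos, was imaged on a sequenced MiSeq flow cell in 50 mM Na-HEPES pH 8.0, 25 mM NaCl in 2.5 °C steps up to 60 °C, and normalised to pre-quench Cy3 and to control constructs. Four replicates were combined by inverse variance, and fitted temperatures were raised by 9.35 °C to match UV melts.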

The nature of data set [2]: folding enthalpy; higher = less favourable; fluorescence melt of hairpins on a sequencing array, two-state fit. The conditions noted are these: sodium 0.088 M. A digest of the protocol:
as §1

For GCTCTGGGAAACCAAAGC (((.(((....))).))), the Tm in data set [1] was determined as 35.5 °C. Further, the folding enthalpy in data set [2] was -99.1 kJ/mol.
For GCTCTGGGAAACCGGAGC ((((.((....)).)))), in that order: 57.2 °C and -221 kJ/mol.
With GCTCTGGGAAACTAGGGC ((.((.(....).)).)), in data set [1], the Tm amounted to 36.5 °C. Also, the folding enthalpy in data set [2] is -116 kJ/mol.
On the same counts, the results for GCTCTGTCGAAAGACAGC (((..(((....)))))) are 36.5 °C and -36.1 kJ/mol.
On to GCTCTTCGAAAGAAAGC (((.(((....)))))), for which the Tm in data set [1] came out at 36.1 °C. In addition, the folding enthalpy in data set [2] is -86.1 kJ/mol.
On the same counts, the results for GCTCTTGGAAACAAGAAC (.(((((....))))).) are 31.4 °C and -68.1 kJ/mol.
For GCTGAACGAAAGTTAAGC (((.(((....))).))), the Tm in data set [1] is 50.6 °C. Further, in data set [2], the folding enthalpy was -132 kJ/mol.
Turning to GCTGAACGAAAGTTGAGC (((.(((....))).))), the Tm in data set [1] amounted to 48.7 °C. Further, in data set [2], the folding enthalpy is -132 kJ/mol.
For GCTGACGAAAGTCAAAGC ((((((....)))..))), in that order: 48.7 °C and -74.9 kJ/mol.
With GCTGACGAAAGTCAAGC ((((((....))).))), in data set [1], the Tm worked out at 56.3 °C. Moreover, the folding enthalpy in data set [2] was -120 kJ/mol.
Consider GCTGACGAAAGTCATAGC ((((((....)))..))), for which, in data set [1], the Tm was 47.1 °C. For the same sequence, in data set [2], the folding enthalpy was -66.7 kJ/mol.
For GCTGACGAAAGTCGGAGC ((((((....)))..))), in that order: 45.7 °C and -69 kJ/mol.
For GCTGACGAAAGTCGTAGC ((((((....)))..))), in that order: 47.1 °C and -90.5 kJ/mol.
Turning to GCTGACGAAAGTCTAAGC ((((((....)))..))), the Tm in data set [1] is 47.1 °C. Moreover, the folding enthalpy in data set [2] is -80.1 kJ/mol.
As for GCTGACGCGAAAGCGAGC (((..(((....)))))), the Tm in data set [1] is 47.1 °C. Further, the folding enthalpy in data set [2] is -58.1 kJ/mol.
For GCTGACGGAAACATCAGC (((((.(....).))))), in that order: 44.3 °C and -147 kJ/mol.
For GCTGACGGAAACGCCAAC (.((.((....)).)).), in that order: 25.9 °C and -59 kJ/mol.
Take GCTGACTCGAAAGAGAGC (((..(((....)))))): the Tm in data set [1] is 31.6 °C. For the same sequence, the folding enthalpy in data set [2] is -61.1 kJ/mol.
GCTGAGCGAAAGCACGGC ((.(.((....)).).)): in data set [1], the Tm was 56.8 °C. The folding enthalpy in data set [2] is -90 kJ/mol.
For GCTGAGCGAAAGCATAGC (((..((....))..))), the Tm in data set [1] turned out to be 50 °C. In data set [2], the folding enthalpy was -78.9 kJ/mol.
In the case of GCTGAGCGAAAGCTGTGC ((..(((....)))..)), the Tm in data set [1] amounted to 45.5 °C. For the same sequence, in data set [2], the folding enthalpy is -74.5 kJ/mol.
On the same counts, the results for GCTGAGGCGAAAGCCAGC (((..(((....)))))) are 52.8 °C and -93.3 kJ/mol.
Regarding GCTGAGGGAAACCTCAAC (.(((((....))))).), the Tm in data set [1] was found to be 36.6 °C. Also, the folding enthalpy in data set [2] was -79.2 kJ/mol.
Turning to GCTGATCCGAAAGGAAGC (((..(((....)))))), the Tm in data set [1] is 39 °C. Besides, the folding enthalpy in data set [2] was -75.4 kJ/mol.
For the sequence GCTGATCGAAAGATAAGC (((.(((....))).))), in data set [1], the Tm stood at 49.5 °C. In addition, the folding enthalpy in data set [2] was -147 kJ/mol.
As to GCTGATCGAAAGATGAGC (((.(((....))).))), the Tm in data set [1] was determined as 48 °C. Moreover, the folding enthalpy in data set [2] is -135 kJ/mol.
GCTGATGAAAATCAGC ((((((....)))))): in data set [1], the Tm is 60.6 °C. Also, the folding enthalpy in data set [2] is -150 kJ/mol.
On to GCTGATGCGAAAGCAAGC (((..(((....)))))), for which the Tm in data set [1] is 43.5 °C. Further, the folding enthalpy in data set [2] was -81.1 kJ/mol.
For GCTGATGGAAACATCAAC (.(((((....))))).), in that order: 36 °C and -87.7 kJ/mol.
On the same counts, the results for GCTGATGGAAACGTCAGC (((((.(....).))))) are 53.3 °C and -169 kJ/mol.
For GCTGCCACGAAAGTGAGC (((..(((....)))))), in that order: 50.2 °C and -54.9 kJ/mol.
Turning to GCTGCCCGAAAGGGTAGC (((.(((....))).))), the Tm in data set [1] was determined as 69 °C. Besides, the folding enthalpy in data set [2] is -170 kJ/mol.
On the same counts, the results for GCTGCCGAAAGGCAAAGC ((((((....)))..))) are 57.1 °C and -61.9 kJ/mol.
Turning to GCTGCCGAAAGGCTCAGC ((((((....)))..))), the Tm in data set [1] was 44.4 °C. For the same sequence, the folding enthalpy in data set [2] is -62.7 kJ/mol.
For GCTGCCGGAAACAGCAGC (((((.(....).))))), in data set [1], the Tm is 53.8 °C. Besides, the folding enthalpy in data set [2] was -143 kJ/mol.
Regarding GCTGCCGGAAACGGTGGC ((..(((....)))..)), the Tm in data set [1] came out at 55.1 °C. In addition, the folding enthalpy in data set [2] is -167 kJ/mol.

Source of the values: the array DNA melting data of Ke et al. (doi:10.1101/2024.01.08.574731).
